ChEMBL document CHEMBL1133504 (J Med Chem, 2000)

What was measured:
[1] = Evaluated for Pharmacokinetic property: Area under the curve; type: ADME; design: concentration or dose not given beside the values
[2] = Evaluated for time required to reach maximum concentration in plasma; type: ADME
Syrian golden hamster = assay: Suppression of Hamster ethanol intake by 0.07 mmol o.d. i.p.; type: functional, Mesocricetus auratus
Summary of the method: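 Male Syrian golden hamsters (80-120 g) at 23 °C on a 12/12-h cycle had free access to chow, water and 15% ethanol. Baseline was 6 days of daily ip saline with 0.5% DMSO. Then 0.07 mmol ip daily for 6 days. 24-h ethanol intake recorded. Mean ± SD of 4-6 hamsters.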

[3] = target: Monoamine oxidase (Mesocricetus auratus); assay: Inhibition of Hamster Liver mitochondrial Monoamine oxidase.
[4] = system: Aldehyde dehydrogenase, mitochondrial (Mesocricetus auratus); assay: Accumulation of 5 HIAL in isolated Hamster Liver Mitochondria at 3 uM.
[5] = system: Aldehyde dehydrogenase, mitochondrial (Mesocricetus auratus); assay: Accumulation of 5 HIAL in isolated Hamster Liver Mitochondria at 9 uM.
[6] = system: Aldehyde dehydrogenase, mitochondrial (Mesocricetus auratus); assay: Accumulation of 5 HIAL in isolated Hamster Liver Mitochondria at 0.3 uM.
[7] = system: Aldehyde dehydrogenase, mitochondrial (Mesocricetus auratus); assay: Accumulation of 5 HIAL in isolated Hamster Liver Mitochondria at 0.9 uM.
Mesocricetus auratus [8] = species: Mesocricetus auratus; assay: Evaluated for the 5-HIAL accumulation in isolated Hamster Liver Mitochondria at the 3 uM
Mesocricetus auratus [9] = species: Mesocricetus auratus; assay: Evaluated for percentage inhibition of 5-HIAA formation in isolated Hamster Liver Mitochondria at the 9 uM

| Compound | AUC [1] [nM hr ml] | Tmax [2] [h] | IC50 [3] [µM] | Control [4] [%] | Control [5] [%] | Control [6] [%] | Control [7] [%] | Suppression (Syrian golden hamster) [%] | Control (Mesocricetus auratus [8]) [%] | inhibition (Mesocricetus auratus [9]) [%] |
| --- | --- | --- | --- | --- | --- | --- | --- | --- | --- | --- |
| O=c1cc(-c2ccccc2)oc2cc(O)cc(O)c12 [CHRYSIN] | 110 | 1 | – | – | – | – | – | 0 | – | – |
| O=c1c(-c2ccc(O)cc2)coc2cc(O)cc(O)c12 [GENISTEIN] | 134 | 1 | – | – | – | – | – | 0 | – | – |
| O=c1cc(-c2ccccc2)oc2c(O)c(O)ccc12 [7,8-DIHYDROXYFLAVONE] | 111 | 0.5 | – | – | – | – | – | 0 | 79.1 | – |
| COc1ccc(-c2coc3cc(O)cc(O)c3c2=O)cc1 [BIOCHANIN] | 99 | 1 | – | – | – | – | – | 0 | – | – |
| C=CCOc1ccc2c(=O)c(-c3ccc(O)cc3)coc2c1 | 29 | 1 | 0.45 | 56.1 | 26.7 | 106 | 91 | 0 | – | – |
| O=c1c(-c2ccc(O)cc2)coc2cc(O[C@@H]3O[C@H](CO)[C@@H](O)[C@H](O)[C@H]3O)ccc12 [DAIDZIN] | 120 | 1 | – | – | – | – | – | 62 | – | – |
| O=c1c(-c2ccc(O)cc2)coc2cc(O)ccc12 [DAIDZEIN] | 130 | 1 | – | – | – | – | – | 22 | – | 80.6 |
| O=c1c(-c2ccc(O)cc2)coc2cc(OCCC3OCCCO3)ccc12 | 99 | 0.5 | 7 | 141 | 86.1 | 165 | 176 | 32 | – | – |

Now from value to compound, other results behind:

| AUC [1] [nM hr ml] | Tmax [2] [h] | IC50 [3] [µM] | Control [4] [%] | Control [5] [%] | Control [6] [%] | Control [7] [%] | Compound | Suppression (Syrian golden hamster) [%] | Control (Mesocricetus auratus [8]) [%] | inhibition (Mesocricetus auratus [9]) [%] |
| --- | --- | --- | --- | --- | --- | --- | --- | --- | --- | --- |
| 68 | 0.5 | 2.1 | 228 | 192 | 310 | 265 | O=C(O)CCCCCCOc1ccc2c(=O)c(-c3ccc(O)cc3)coc2c1 | 69 | – | – |
| 56 | 0.5 | – | – | – | – | – | O=C(O)CCCCCCCCCCOc1ccc2c(=O)c(-c3ccc(O)cc3)coc2c1 | 86 | – | – |
| 73 | 2 | 0.15 | 34.7 | 20.5 | 75.8 | 57.8 | O=c1c(-c2ccc(O)cc2)coc2cc(OCCCBr)ccc12 | 0 | – | – |
| 141 | 0.5 | 1.7 | 63 | 30.5 | 112 | 97.5 | O=c1c(-c2ccc(O)cc2)coc2cc(OCC(O)CO)ccc12 (stereo not drawn) | 0 | – | – |
| 68 | 2 | 4 | 87.7 | 42.9 | 112 | 116 | O=c1c(-c2ccc(O)cc2)coc2cc(OCCCCBr)ccc12 | 14 | – | – |
| 38 | 1 | 0.3 | 34.3 | 17.8 | 88.6 | 62.9 | CCOc1ccc2c(=O)c(-c3ccc(O)cc3)coc2c1 | 0 | – | – |
| 73 | 0.5 | 10 | 189 | 129 | 234 | 233 | O=C(O)CCCCCCCCCOc1ccc2c(=O)c(-c3ccc(O)cc3)coc2c1 | 84 | – | – |
| 62 | 2 | 2 | 108 | 74 | 144 | 112 | O=c1c(-c2ccc(O)cc2)coc2cc(OCCCCCCBr)ccc12 | 29 | – | – |
| 77 | 0.5 | – | – | – | – | – | O=C(O)CCCCCOc1ccc2c(=O)c(-c3ccc(O)cc3)coc2c1 | 69 | – | – |
